Measured values from PMC3346155 (Drug Design, Development and Therapy, 2012).
Entries after “also recorded” stand apart in the source; their conditions may differ. *1 amine or outer side, *2 acyl side, *3 side chain or, on linkers, in order; H or OH if unused. Where a SMILES comes first, the peptide text is derived from it. Side-chain parts run from the residue outwards. [ ]: non-standard residue; d: D form. The star is where a group is joined. Ethylenediamine = C(CN[*:2])N[*:1]; Hyp = O=C(O)[C@@H]1C[C@@H](O)CN1; Phg = N[C@H](C(=O)O)c1ccccc1; CO = O=C([*:1])[*:2]; Bn = c1ccc(C*)cc1

Columns and labels:
human sst1 = conditions: cited from earlier work; for IC50: read-out: IC50, binding affinity to sst1, human sst1, mean ± SEM
human sst2 = conditions: cited from earlier work; for IC50: read-out: IC50, binding affinity to sst2, human sst2, mean ± SEM
human sst3 = conditions: cited from earlier work; for IC50: read-out: IC50, binding affinity to sst3, human sst3, mean ± SEM
human sst4 = conditions: read-out: IC50, binding affinity to sst4, mean ± SEM; cited from earlier work
human sst5 = conditions: cited from earlier work; for IC50: read-out: IC50, binding affinity to sst5, human sst5, mean ± SEM
[1] = Plasma pharmacokinetics after a single subcutaneous dose in healthy volunteers; format: in vivo, human
Method in brief: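 Single s.c. dose in healthy males. Blood was drawn by venipuncture or forearm cannula up to 144 h post-dose and centrifuged to plasma. Drug was quantified by validated radioimmunoassay (LLOQ 0.03 ng/mL); values below the LLOQ were set to zero. Parameters came from non-compartmental analysis, reported as median (range) for tmax and mean ± SD otherwise. Dose proportionality was tested by a log-dose versus log-parameter linear model.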

[2] = system: GHRH-stimulated GH secretion; assay: GHRH stimulation test, GH suppression in healthy volunteers; format: in vivo, human; conditions: for Emax, maximum GH reduction: value ± standard error
Method in brief: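 The GHRH stimulation test ran on Day –1 and Day 1. A 1 μg/kg GHRH bolus was given about 3 h after the s.c. dose. Plasma GH was sampled at −60 and 0 min and up to 120 min after GHRH, and measured by chemiluminescence assay (LLOQ 0.06 ng/mL).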

[3] = Safety and tolerability of a single subcutaneous dose in healthy volunteers; format: in vivo, human
Method in brief: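 Randomized, double-blind, placebo-controlled ascending single s.c. doses; cohorts had 4–8 active and 2 placebo subjects. Subjects were confined from about 36 h pre-dose until 48-h safety results were available, with follow-up over 7 days. AEs came from self-report, investigator questioning, examination or laboratory tests. Laboratory abnormalities counted as AEs only if symptomatic or treated. SAEs were recorded until 4 weeks after the trial. Laboratory tests were run centrally, with descriptive statistics.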

[4] = Blood glucose levels after a single subcutaneous dose in healthy volunteers; format: in vivo, human
Method in brief: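 Healthy males aged 18–40 received one s.c. dose (1–1200 μg) or placebo between 8 and 9 am, about 1 h after a light standardized meal. Blood glucose was measured by the central standard laboratory panel at these times: pre-breakfast before dosing; before and 60 min after a standard lunch on Day –1 and Day 1; 2 h post-dose; and 23 h post-dose on Day 2.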

[5] = compared with octreotide; cited from earlier work
[6] = male, human, plasma, sc, 2.5 ug
[7] = male, human, plasma, sc, 100 ug
[8] = male, human, plasma, sc, 200 ug
[9] = male, human, plasma, sc, 300 ug
[10] = male, human, plasma, sc, 600 ug
[11] = male, human, plasma, sc, 1200 ug
[12] = single s.c. dose, across dose levels, healthy male volunteers
[13] = single s.c. dose 1200 μg, n = 6

Lanreotide [reference compound]
IC50 (human sst1): 180 ± 20 nM
IC50 (human sst2): 0.54 ± 0.08 nM
IC50 (human sst3): 14 ± 9 nM
IC50 (human sst4): 230 ± 40 nM
IC50 (human sst5): 17 ± 5 nM

Octreotide [reference compound]
IC50 (human sst1): 280 ± 80 nM
IC50 (human sst2): 0.38 ± 0.08 nM
IC50 (human sst3): 7.1 ± 1.4 nM
IC50 (human sst4): > 1000 nM
IC50 (human sst5): 6.3 ± 1 nM

NCCCC[C@@H]1NC(=O)[C@@H](Cc2c[nH]c3ccccc23)NC(=O)[C@H](c2ccccc2)NC(=O)[C@@H]2C[C@@H](OC(=O)NCCN)CN2C(=O)[C@H](Cc2ccccc2)NC(=O)[C@H](Cc2ccc(OCc3ccccc3)cc2)NC1=O [Pasireotide] (cyclo([Hyp]([CO-Ethylenediamine])[Phg][dW]KY(Bn)F))
AUC(0-t) [1, 6]: 0.11 ± 0.09 ng·h/mL
Cmax [1, 6]: 0.06 ± 0.01 ng/mL
Tmax [1, 6]: 15 min
AUC(0-t) ([1]; male, human, plasma, sc, 10 ug): 0.66 ± 0.25 ng·h/mL
Cmax ([1]; male, human, plasma, sc, 10 ug): 0.24 ± 0.06 ng/mL
Tmax ([1]; male, human, plasma, sc, 10 ug): 15 min
Vd/F ([1]; male, human, plasma, sc, 10 ug): 38.1 L
AUC(0-t) ([1]; male, human, plasma, sc, 30 ug): 2.78 ± 1.02 ng·h/mL
Cmax ([1]; male, human, plasma, sc, 30 ug): 0.72 ± 0.17 ng/mL
Tmax ([1]; male, human, plasma, sc, 30 ug): 15 min
Vd/F ([1]; male, human, plasma, sc, 30 ug): 105 ± 5.7 L
half-life ([1]; male, human, plasma, sc, 30 ug): 444 ± 132 min
AUC(0-inf) [1, 7]: 9.59 ± 2.44 ng·h/mL
AUC(0-t) [1, 7]: 9.1 ± 2.37 ng·h/mL
CL/F [1, 7]: 183 mL/min
Cmax [1, 7]: 2.23 ± 0.45 ng/mL
Tmax [1, 7]: 30 min
Vd/F [1, 7]: 131 ± 41 L
AUC(0-inf) [1, 8]: 17.5 ± 3.82 ng·h/mL
AUC(0-t) [1, 8]: 16.8 ± 3.65 ng·h/mL
CL/F [1, 8]: 198 mL/min
Cmax [1, 8]: 3.73 ± 0.9 ng/mL
Tmax [1, 8]: 22.8 min
Vd/F [1, 8]: 162 ± 33.9 L
AUC(0-inf) [1, 9]: 27.1 ± 6.98 ng·h/mL
AUC(0-t) [1, 9]: 26 ± 6.87 ng·h/mL
CL/F [1, 9]: 198 mL/min
Cmax [1, 9]: 4.71 ± 1.79 ng/mL
Tmax [1, 9]: 22.8 min
Vd/F [1, 9]: 180 ± 44.3 L
AUC(0-inf) [1, 10]: 78.6 ± 12.3 ng·h/mL
AUC(0-t) [1, 10]: 75.6 ± 11.2 ng·h/mL
CL/F [1, 10]: 130 mL/min
Cmax [1, 10]: 15.6 ± 3.25 ng/mL
Tmax [1, 10]: 30 min
Vd/F [1, 10]: 464 ± 440 L
AUC(0-inf) [1, 11]: 93.6 ± 13.6 ng·h/mL
AUC(0-t) [1, 11]: 90.4 ± 13.2 ng·h/mL
CL/F [1, 11]: 218 mL/min
Cmax [1, 11]: 22.2 ± 5.53 ng/mL
Tmax [1, 11]: 30 min
Vd/F [1, 11]: 1190 ± 1570 L
half-life [1, 11]: 546 ± 126 min
partial AUC in the γ phase as contribution to total AUC∞ ([1]; single s.c. dose, 600 μg and 1200 μg, healthy male volunteers): < 15%
Tmax [1, 12]: 15 to 30 min
t½,β (effective elimination half-life), mean [1, 12]: 420 to 660 min
Vz/F, mean value ([1]; single s.c. dose, low doses (10 μg), healthy male volunteers): 40 L
Emax, maximum GH reduction ([2]; non-linear Emax model for GH AUC ratio versus Cavg): 0.99 ± 0.03
Emax, maximum GH reduction ([2]; non-linear Emax model for GH AUC ratio versus dose): 1.00 ± 0.00
GH suppression ([2]; single pasireotide doses between 200 μg and 1200 μg s.c.): 79%–96%
decrease in GH AUC2h ([2]; single s.c. dose 30–100 μg): approximately 45%
reduction in GH AUC2h ([2]; single s.c. doses between 1 μg and 10 μg): No reduction
AEs considered related to the study drug ([3]; observed in the 1200 μg dose group only, of a total of 12 AEs in the study): eight
increased lipase level ([3]; one subject, single s.c. dose 10 μg, 48 hours post-dose, normal range 23–300 U/L): 523 U/L
subjects who experienced at least one AE [3, 13]: 6 subjects
subjects who experienced nausea [3, 13]: five
deaths, serious adverse events, clinically significant changes in laboratory values, vital signs or ECG ([3]; single s.c. dose 1–1200 μg, any dose, healthy male volunteers): no serious adverse events observed at any dose; also recorded: no reports of death, SAEs, or clinically significant changes in laboratory values, vital signs or ECG parameters
tolerability ([3]; single s.c. dose 1–1200 μg, healthy male volunteers): generally well tolerated
maximum tolerable dose ([3]; single s.c. dose, tested range 1–1200 μg, healthy male volunteers): not established within the tested range
glucose values ([4]; all dose groups, twenty-three hours after the injection): normal for all groups
blood glucose levels ([4]; doses between 200 μg and 1200 μg, 2–6 hours after administration, resolved by 23 hours post-dosing): Transient elevations in blood glucose levels
glucose levels ([4]; single s.c. dose 600 μg and 1200 μg, six hours after administration): higher than those of placebo recipients
higher binding affinity for sst1 compared with octreotide (human sst1; ratio versus octreotide): 30 fold
IC50 (human sst1): 9.3 ± 0.1 nM
lower affinity for sst2 compared with octreotide (human sst2; ratio versus octreotide): 2.6 times
IC50 (human sst2): 1 ± 0.1 nM
higher binding affinity for sst3 compared with octreotide (human sst3; ratio versus octreotide): 5 fold
IC50 (human sst4): > 1000 nM
higher binding affinity for sst5 than endogenous somatostatin (human sst5; ratio versus endogenous somatostatin): 2 fold
higher binding affinity for sst5 compared with octreotide (human sst5; ratio versus octreotide): 39 fold
IC50 (human sst5): 0.16 ± 0.01 nM
metabolic stability [5]: greater metabolic stability than octreotide
